Legend:
[1] = molecular target: Serine/threonine-protein kinase tousled-like 2 (Homo sapiens) (UniProt Q86UE8); experiment: Inhibition of TLK2 in human SKCO1 cells at 1 uM after 4 hrs using biotin labeled YLNEIKPPIIHYDLKPGNILLVNGTACEIK probe by mass-spectrometric analysis relative to control; assay type: cell-based
Procedure, shortened: (§1)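 Live SK-CO-1 cells exposed to compound at 1 μM or DMSO for 4 h (KiNativ). Lysates then labeled with lysine-reactive ATP/ADP-biotin probe, and probe-labeled kinase peptides quantified by mass spectrometry. Percent inhibition of probe-dependent recovery calculated relative to DMSO-treated cells.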

[2] = molecular target: Mitogen-activated protein kinase kinase kinase kinase 1 (Homo sapiens) (UniProt Q92918); experiment: Inhibition of HPK1 in human SKCO1 cells at 1 uM after 4 hrs using biotin labeled DIKGANILINDAGEVR probe by mass-spectrometric analysis relative to control; assay type: cell-based
Sequence of Mitogen-activated protein kinase kinase kinase kinase 1 (Homo sapiens) (Q92918 whole entry, looked up): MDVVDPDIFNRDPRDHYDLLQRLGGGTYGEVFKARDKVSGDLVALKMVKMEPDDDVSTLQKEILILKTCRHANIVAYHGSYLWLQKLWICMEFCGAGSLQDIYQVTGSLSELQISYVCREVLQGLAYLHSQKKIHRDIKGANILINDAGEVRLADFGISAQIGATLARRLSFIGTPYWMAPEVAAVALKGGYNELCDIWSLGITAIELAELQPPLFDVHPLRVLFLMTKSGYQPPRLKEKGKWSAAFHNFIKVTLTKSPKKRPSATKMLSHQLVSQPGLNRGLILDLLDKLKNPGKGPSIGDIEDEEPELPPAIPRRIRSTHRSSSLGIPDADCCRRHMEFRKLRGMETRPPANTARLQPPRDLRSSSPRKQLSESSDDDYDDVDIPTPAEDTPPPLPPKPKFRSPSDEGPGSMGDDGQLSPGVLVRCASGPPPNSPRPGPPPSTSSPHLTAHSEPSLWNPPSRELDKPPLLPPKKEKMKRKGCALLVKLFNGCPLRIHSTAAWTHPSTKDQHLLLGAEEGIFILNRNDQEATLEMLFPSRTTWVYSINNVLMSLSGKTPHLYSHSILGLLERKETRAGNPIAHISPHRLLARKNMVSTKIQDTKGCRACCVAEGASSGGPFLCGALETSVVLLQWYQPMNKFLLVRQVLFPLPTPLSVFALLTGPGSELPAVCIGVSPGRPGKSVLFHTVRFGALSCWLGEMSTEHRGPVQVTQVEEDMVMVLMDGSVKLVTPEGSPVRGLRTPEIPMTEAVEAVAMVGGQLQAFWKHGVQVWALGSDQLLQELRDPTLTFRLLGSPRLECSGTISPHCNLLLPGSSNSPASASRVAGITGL

[3] = molecular target: T1, Serine/threonine-protein kinase LATS2 (Homo sapiens) (UniProt Q9NRM7); experiment: Inhibition of LATS2 in human SKCO1 cells at 1 uM after 4 hrs using biotin labeled DIKPDNILIDLDGHIK probe by mass-spectrometric analysis relative to control; assay type: cell-based
T1 sequence (whole entry): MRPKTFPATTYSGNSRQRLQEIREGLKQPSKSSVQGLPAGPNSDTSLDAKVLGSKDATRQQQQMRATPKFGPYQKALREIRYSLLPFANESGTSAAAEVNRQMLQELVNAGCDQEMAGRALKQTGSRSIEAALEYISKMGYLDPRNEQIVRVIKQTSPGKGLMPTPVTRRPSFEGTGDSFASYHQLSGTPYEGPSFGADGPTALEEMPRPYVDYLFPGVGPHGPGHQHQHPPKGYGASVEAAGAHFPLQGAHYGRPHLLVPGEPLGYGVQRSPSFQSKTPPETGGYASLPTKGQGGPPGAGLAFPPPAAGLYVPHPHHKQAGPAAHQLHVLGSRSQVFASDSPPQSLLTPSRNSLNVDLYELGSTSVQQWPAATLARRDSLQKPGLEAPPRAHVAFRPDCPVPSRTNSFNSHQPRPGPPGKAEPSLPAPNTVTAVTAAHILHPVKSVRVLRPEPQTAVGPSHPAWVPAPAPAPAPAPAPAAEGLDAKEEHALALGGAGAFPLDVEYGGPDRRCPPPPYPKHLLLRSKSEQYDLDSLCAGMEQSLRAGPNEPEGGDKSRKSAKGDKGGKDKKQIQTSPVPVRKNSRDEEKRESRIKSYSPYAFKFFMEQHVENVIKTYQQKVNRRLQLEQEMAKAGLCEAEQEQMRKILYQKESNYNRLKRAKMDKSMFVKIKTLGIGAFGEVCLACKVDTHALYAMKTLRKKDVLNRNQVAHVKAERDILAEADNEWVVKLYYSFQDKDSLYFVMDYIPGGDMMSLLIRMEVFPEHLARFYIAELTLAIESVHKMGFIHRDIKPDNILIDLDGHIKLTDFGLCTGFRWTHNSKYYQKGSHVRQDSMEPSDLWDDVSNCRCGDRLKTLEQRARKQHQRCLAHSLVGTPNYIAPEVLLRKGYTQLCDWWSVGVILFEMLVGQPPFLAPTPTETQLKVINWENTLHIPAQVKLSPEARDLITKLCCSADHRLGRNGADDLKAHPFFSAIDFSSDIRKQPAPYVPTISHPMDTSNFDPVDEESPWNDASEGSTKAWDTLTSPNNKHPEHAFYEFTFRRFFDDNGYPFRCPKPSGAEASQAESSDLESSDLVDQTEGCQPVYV

[4] = molecular target: Serine/threonine-protein kinase MARK2 (Homo sapiens) (UniProt Q7KZI7); experiment: Inhibition of MARK2 in human SKCO1 cells at 1 uM after 4 hrs using biotin labeled EVAVKIIDKTQLNSSSLQK probe by mass-spectrometric analysis relative to control; assay type: cell-based
Sequence of Serine/threonine-protein kinase MARK2 (Homo sapiens) (Q7KZI7 whole entry): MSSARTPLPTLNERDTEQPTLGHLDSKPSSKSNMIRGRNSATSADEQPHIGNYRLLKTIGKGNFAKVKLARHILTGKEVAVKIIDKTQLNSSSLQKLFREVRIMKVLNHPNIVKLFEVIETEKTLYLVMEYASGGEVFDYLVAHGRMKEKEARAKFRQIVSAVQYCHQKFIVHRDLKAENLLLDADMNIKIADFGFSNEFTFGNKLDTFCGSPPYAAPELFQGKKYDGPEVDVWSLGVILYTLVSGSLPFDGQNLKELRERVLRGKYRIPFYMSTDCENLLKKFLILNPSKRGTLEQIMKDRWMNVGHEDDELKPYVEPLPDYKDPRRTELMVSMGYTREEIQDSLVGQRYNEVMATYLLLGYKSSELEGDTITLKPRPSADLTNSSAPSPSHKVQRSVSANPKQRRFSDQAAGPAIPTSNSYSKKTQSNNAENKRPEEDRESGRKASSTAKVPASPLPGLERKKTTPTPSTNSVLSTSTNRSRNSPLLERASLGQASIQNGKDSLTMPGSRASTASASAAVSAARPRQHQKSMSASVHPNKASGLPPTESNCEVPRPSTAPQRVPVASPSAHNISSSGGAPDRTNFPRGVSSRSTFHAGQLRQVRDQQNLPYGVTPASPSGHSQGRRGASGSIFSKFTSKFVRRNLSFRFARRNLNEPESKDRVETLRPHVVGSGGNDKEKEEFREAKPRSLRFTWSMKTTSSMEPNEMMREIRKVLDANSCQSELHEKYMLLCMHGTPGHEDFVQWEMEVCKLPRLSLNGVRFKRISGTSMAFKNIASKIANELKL

[5] = molecular target: MAP/microtubule affinity-regulating kinase 3 (Homo sapiens) (UniProt P27448); experiment: Inhibition of MARK3 in human SKCO1 cells at 1 uM after 4 hrs using biotin labeled DLKAENLLLDADMNIK probe by mass-spectrometric analysis relative to control; assay type: cell-based
Sequence of MAP/microtubule affinity-regulating kinase 3 (Homo sapiens) (P27448 whole entry, looked up): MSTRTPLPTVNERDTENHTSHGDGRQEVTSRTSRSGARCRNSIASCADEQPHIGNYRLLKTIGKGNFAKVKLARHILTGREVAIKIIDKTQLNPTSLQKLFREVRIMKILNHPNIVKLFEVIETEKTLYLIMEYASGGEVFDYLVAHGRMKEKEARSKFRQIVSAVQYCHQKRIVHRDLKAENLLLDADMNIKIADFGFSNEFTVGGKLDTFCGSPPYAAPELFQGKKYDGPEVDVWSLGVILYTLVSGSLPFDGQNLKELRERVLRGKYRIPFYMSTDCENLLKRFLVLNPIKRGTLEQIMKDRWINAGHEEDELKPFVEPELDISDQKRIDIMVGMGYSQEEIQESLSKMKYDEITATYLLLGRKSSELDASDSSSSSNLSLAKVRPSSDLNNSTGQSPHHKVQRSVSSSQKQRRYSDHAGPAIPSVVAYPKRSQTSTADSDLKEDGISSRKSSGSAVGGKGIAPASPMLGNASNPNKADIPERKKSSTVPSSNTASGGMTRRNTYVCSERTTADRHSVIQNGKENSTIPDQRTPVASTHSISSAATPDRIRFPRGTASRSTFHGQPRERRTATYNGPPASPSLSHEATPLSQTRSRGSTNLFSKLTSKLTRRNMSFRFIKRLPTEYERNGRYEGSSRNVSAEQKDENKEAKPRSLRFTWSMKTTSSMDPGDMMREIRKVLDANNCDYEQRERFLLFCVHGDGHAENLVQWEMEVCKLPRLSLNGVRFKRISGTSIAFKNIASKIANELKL

[6] = Increase in secretion of basic-FGF in TNFalpha activated RA patient-derived synovial fibroblasts at 0.6 to 3 uM preincubated for 3 hrs followed by TNFalpha stimulation measured after 18 hrs by sandwich immunoassay; details: human
Procedure, shortened: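 Primary RA patient synovial fibroblasts (donor RA2159) were seeded at 1000 cells/well, grown about 24 h, then starved overnight and again about 4 h in basal medium with 0.1% BSA. Cells were pre-incubated 3 h with inhibitor (0.6 or 3 μM) or DMSO, then stimulated 18 h with 10 ng/mL TNFα. Paired wells were pooled, in biological duplicate. Pooled supernatants were diluted 1:3 and read on Luminex bead sandwich immunoassays, with mock-medium background and spiked-ligand controls.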

[7] = molecular target: Dual specificity mitogen-activated protein kinase kinase 1 (Homo sapiens) (UniProt Q02750); experiment: Inhibition of MAP2K1 in human SKCO1 cells at 1 uM after 4 hrs using biotin labeled IMHRDVKPSNILVNSR probe by mass-spectrometric analysis relative to control; assay type: cell-based
Sequence of Dual specificity mitogen-activated protein kinase kinase 1 (Homo sapiens) (Q02750 whole entry): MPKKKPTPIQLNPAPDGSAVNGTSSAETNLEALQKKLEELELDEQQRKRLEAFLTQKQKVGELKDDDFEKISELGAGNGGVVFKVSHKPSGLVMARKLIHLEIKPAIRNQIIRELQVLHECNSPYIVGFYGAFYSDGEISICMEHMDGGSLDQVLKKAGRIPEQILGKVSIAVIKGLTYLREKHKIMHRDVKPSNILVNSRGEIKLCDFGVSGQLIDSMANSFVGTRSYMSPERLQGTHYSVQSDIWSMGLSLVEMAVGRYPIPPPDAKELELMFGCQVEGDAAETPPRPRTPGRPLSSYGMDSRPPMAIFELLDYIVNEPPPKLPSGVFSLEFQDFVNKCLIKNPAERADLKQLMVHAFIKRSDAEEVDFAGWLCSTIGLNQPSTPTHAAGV
Procedure, shortened: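 Live SK-CO-1 cells treated 4 h at 1 μM (DMSO control); cells lysed and lysates labeled with lysine-reactive ATP/ADP-biotin probe (KiNativ); probe-labeled kinase peptides quantified by mass spectrometry; inhibition expressed as percent reduction in probe-dependent recovery versus DMSO-treated cells.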

[8] = molecular target: Tyrosine-protein kinase CSK (Homo sapiens) (UniProt P41240); experiment: Inhibition of CSK in human SKCO1 cells at 1 uM after 4 hrs using biotin labeled VSDFGLTKEASSTQDTGKLPVK probe by mass-spectrometric analysis relative to control; assay type: cell-based
Sequence of Tyrosine-protein kinase CSK (Homo sapiens) (P41240 2-450 limits assumed): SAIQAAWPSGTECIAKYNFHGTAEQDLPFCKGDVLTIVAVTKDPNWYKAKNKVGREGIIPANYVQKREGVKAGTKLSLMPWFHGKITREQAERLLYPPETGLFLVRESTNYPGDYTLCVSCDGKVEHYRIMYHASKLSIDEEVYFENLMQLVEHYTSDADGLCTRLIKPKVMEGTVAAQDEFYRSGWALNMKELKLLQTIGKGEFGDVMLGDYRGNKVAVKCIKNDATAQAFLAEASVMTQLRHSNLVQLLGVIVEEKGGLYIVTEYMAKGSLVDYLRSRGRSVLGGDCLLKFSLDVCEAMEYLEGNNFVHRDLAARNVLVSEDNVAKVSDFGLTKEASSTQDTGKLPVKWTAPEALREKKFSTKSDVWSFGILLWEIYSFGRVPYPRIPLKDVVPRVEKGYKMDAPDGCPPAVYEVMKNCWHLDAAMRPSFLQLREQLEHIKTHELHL

[9] = molecular target: Mitogen-activated protein kinase kinase kinase 4 (Homo sapiens) (UniProt Q9Y6R4); experiment: Inhibition of MAP3K4 in human SKCO1 cells at 1 uM after 4 hrs using biotin labeled DIKGANIFLTSSGLIK probe by mass-spectrometric analysis relative to control; assay type: cell-based
[10] = molecular target: Tyrosine-protein kinase Fes/Fps (Homo sapiens) (UniProt P07332); experiment: Inhibition of FES in human SKCO1 cells at 1 uM after 4 hrs using biotin labeled LRADNTLVAVKSCR probe by mass-spectrometric analysis relative to control; assay type: cell-based
[11] = molecular target: Bone morphogenetic protein receptor type-1A (Homo sapiens) (UniProt P36894); experiment: Inhibition of BMPR1A in human SKCO1 cells at 1 uM after 4 hrs using biotin labeled SKNILIK probe by mass-spectrometric analysis relative to control; assay type: cell-based
Sequence of Bone morphogenetic protein receptor type-1A (Homo sapiens) (P36894 whole entry): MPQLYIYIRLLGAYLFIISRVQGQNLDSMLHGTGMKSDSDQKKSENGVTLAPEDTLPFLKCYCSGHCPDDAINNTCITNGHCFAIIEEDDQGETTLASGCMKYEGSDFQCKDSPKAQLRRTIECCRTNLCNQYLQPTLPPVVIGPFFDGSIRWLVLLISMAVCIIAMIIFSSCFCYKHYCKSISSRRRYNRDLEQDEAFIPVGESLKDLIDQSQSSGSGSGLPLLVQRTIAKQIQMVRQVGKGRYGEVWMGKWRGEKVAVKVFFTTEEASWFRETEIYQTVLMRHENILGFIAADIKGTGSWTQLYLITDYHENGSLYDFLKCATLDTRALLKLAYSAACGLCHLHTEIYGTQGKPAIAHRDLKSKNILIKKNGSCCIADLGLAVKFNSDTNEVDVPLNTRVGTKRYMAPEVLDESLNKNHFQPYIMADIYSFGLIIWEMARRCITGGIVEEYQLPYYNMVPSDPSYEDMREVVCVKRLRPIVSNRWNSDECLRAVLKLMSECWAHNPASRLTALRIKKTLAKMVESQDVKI

[12] = molecular target: Serine/threonine-protein kinase Nek4 (Homo sapiens) (UniProt P51957); experiment: Inhibition of NEK4 in human SKCO1 cells at 1 uM after 4 hrs using biotin labeled DLKTQNVFLTR probe by mass-spectrometric analysis relative to control; assay type: cell-based; procedure, shortened: as §1
Sequence of Serine/threonine-protein kinase Nek4 (Homo sapiens) (P51957 whole entry, looked up): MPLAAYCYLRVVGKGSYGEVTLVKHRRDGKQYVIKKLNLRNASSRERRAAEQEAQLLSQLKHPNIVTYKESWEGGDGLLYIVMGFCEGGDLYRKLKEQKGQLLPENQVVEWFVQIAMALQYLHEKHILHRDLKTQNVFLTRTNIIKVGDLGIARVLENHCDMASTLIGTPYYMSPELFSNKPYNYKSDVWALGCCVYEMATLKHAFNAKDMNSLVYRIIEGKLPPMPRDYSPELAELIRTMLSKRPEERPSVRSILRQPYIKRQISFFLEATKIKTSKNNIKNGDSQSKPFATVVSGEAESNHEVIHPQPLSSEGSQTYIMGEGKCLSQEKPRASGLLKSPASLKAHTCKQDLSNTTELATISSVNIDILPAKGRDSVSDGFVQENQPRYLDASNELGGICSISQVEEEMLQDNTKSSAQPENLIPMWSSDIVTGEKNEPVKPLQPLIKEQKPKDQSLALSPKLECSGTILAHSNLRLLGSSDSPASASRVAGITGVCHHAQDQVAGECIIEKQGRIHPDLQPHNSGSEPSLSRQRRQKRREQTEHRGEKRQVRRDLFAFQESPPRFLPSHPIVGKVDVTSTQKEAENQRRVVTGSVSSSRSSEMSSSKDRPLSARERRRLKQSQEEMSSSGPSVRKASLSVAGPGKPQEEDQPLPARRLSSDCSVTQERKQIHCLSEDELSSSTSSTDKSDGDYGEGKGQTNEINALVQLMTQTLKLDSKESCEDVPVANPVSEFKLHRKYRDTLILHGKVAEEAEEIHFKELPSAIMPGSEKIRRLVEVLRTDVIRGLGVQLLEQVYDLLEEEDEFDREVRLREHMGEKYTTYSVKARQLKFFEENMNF

[13] = molecular target: Epidermal growth factor receptor (Homo sapiens) (UniProt P00533); experiment: Inhibition of EGFR in human SKCO1 cells at 1 uM after 4 hrs using biotin labeled LLGAEEKEYHAEGGKVPIK probe by mass-spectrometric analysis relative to control; assay type: cell-based

| SMILES | inhibition [1] [%] | inhibition [2] [%] | inhibition [3] [%] | inhibition [4] [%] | inhibition [5] [%] | Activity [6] | inhibition [7] [%] | inhibition [8] [%] | inhibition [9] [%] | inhibition [10] [%] | inhibition [11] [%] | inhibition [12] [%] | inhibition [13] [%] |
| --- | --- | --- | --- | --- | --- | --- | --- | --- | --- | --- | --- | --- | --- |
| C=CC(=O)Nc1ccccc1Oc1nc(Nc2cnn(CCOC)c2)ncc1Cl | 3.8 | 72.6 | 6.7 | 6.3 | -8.4 | Non-Toxic | -7.9 | 5.2 | 12.9 | 13.6 | 19.9 | 15.1 | 28.6 |
| C=CC(=O)Nc1ccccc1Nc1nc(Nc2ccc(N3CCN(C)CC3)cc2)ncc1Cl | -2.7 | 34.9 | 40.7 | 2.5 | -7.2 | Toxic | 60 | -0.8 | 63.3 | 77.3 | 28 | 23.8 | 47.6 |
| COc1cc(O)c2c(c1)/C=C/C[C@H](O)[C@H](O)C(=O)/C=C\C[C@H](C)OC2=O | -1.8 | 77.3 | -0.3 | -8.1 | 3.6 | Toxic | 89.4 | -1.8 | 17.8 | 67.7 | 73.1 | 18.9 | 14.5 |
